These results are taken from ChEMBL document CHEMBL1130417 (J Med Chem, 1997).

“And” between values parts separate entries of the source, which are not always exact repeats. Equal entries are not always repeated.

One may read the IC50 as the concentration that inhibits the measured activity by half.

Test [1] deals with Delta-type opioid receptor (Rattus norvegicus, UniProt P33533). As to the kind of experiment: Inhibition of radioligand [3H]DADLE binding to rat brain Opioid receptor delta 1. In a few lines:
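Rat brain membranes were labelled with [3H]DADLE (1.7–2.5 nM) for 3–4 h at 25 °C in Tris-HCl pH 7.4 with 100 mM choline chloride, 3 mM MnCl2, protease inhibitor cocktail and 100 nM DAMGO to block μ sites. Nonspecific binding was set with 20 μM levallorphan. Displacement used 8–10 drug concentrations, run twice. IC50 and slope factor came from curve fitting.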

For test [2], the target named is Mu-type opioid receptor (Rattus norvegicus, UniProt P33535). As to the kind of experiment: Inhibition of radioligand [3H]DAMGO binding to rat brain Opioid receptor mu 1 […]. In a few lines: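 Rat brain membranes were labelled with [3H]DAMGO (1–3 nM) for 4 h at 25 °C in 50 mM Tris-HCl pH 7.4 with protease inhibitor cocktail. Nonspecific binding was set with 20 μM levallorphan. Displacement used 8–10 drug concentrations, run twice, with drug diluted in Tris pH 7.4 containing 1 mg/mL BSA. IC50 and slope factor came from curve fitting.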
Mu-type opioid receptor (Rattus norvegicus, UniProt P33535), sequence (P33535 whole entry): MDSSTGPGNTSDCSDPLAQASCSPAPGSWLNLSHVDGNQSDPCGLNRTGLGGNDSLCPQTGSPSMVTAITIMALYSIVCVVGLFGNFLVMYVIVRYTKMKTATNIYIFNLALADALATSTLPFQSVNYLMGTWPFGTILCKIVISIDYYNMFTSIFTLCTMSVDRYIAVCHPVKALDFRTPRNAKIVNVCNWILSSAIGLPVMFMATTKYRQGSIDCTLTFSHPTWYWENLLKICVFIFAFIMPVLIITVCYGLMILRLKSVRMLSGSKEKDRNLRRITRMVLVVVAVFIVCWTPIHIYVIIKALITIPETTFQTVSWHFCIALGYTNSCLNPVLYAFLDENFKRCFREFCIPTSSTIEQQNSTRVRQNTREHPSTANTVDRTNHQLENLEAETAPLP

In test [3] the target is Opioid receptors; mu & delta (Rattus norvegicus) (UniProt P33533+P33535). As to the kind of experiment: Mu/delta inhibitory ratio of compound determined Rat brain receptors.
Opioid receptors; mu & delta (Rattus norvegicus), sequence (P33533 whole entry, looked up): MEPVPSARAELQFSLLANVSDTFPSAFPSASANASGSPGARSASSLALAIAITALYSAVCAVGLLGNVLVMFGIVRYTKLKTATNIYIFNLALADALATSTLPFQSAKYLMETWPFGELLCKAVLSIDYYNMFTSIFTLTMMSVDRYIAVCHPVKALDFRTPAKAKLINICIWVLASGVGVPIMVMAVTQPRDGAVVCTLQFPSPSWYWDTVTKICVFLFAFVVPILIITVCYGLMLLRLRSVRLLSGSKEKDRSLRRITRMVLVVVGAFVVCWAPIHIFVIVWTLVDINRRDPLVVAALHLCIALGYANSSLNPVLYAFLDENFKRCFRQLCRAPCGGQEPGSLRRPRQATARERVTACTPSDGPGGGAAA
Opioid receptors; mu & delta (Rattus norvegicus), sequence (P33535 whole entry, looked up): as the sequence (P33535 whole entry) above
The target of test [4] is Mu-type opioid receptor (Cavia porcellus, UniProt P97266). As to the kind of experiment: Agonist activity was evaluated in guinea pig ileum (GPI) preparations at Opioid receptor mu 1. In kind it is functional, tissue-based. In a few lines:
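Longitudinal muscle–myenteric plexus strips from male Hartley guinea pig ileum (250–500 g) were held in 37 °C oxygenated Krebs bicarbonate under 1 g tension.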

For test [5], the species on record is Cavia porcellus. As to the kind of experiment: IC50 ratio on Mu receptor of GPI to the delta receptor MVD. In a few lines: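 The ratio is guinea pig ileum IC50 divided by mouse vas deferens IC50. Both tissues were electrically stimulated at 0.1 Hz, the ileum with 0.4-ms and the vas deferens with 2-ms pulses, and exposed to cumulative agonist doses.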
Test [6] addresses Delta-type opioid receptor (Mus musculus, UniProt P32300). As to the kind of experiment: Agonist activity was evaluated in mouse vas deferens (MVD) preparations at Opioid receptor delta 1. The class given is functional. In a few lines: (§1)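 Vas deferens from male ICR mice (25–40 g) was held in 37 °C oxygenated magnesium-free Krebs bicarbonate under 0.5 g tension. Tissue was field-stimulated at 0.1 Hz with 2-ms supramaximal pulses.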

The species entered for test [7] is Mus musculus. As to the kind of experiment: Agonist activity was evaluated in mouse vas deferens (MVD) preparations at opioid delta receptor. In kind it is functional. In a few lines: as §1

Delta-type opioid receptor (Mus musculus, UniProt P32300), sequence (P32300 whole entry): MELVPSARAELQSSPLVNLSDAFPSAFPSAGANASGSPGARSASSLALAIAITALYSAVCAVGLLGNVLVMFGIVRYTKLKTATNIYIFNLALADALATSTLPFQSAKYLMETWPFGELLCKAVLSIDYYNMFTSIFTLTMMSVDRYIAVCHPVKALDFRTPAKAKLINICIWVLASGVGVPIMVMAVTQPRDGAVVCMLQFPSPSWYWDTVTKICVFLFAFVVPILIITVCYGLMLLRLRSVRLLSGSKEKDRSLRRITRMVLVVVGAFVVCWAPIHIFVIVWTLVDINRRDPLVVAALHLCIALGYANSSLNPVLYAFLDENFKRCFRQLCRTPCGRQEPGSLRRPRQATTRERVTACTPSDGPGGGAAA
Delta-type opioid receptor (Rattus norvegicus, UniProt P33533), sequence (P33533 whole entry): as the sequence (P33533 whole entry, looked up) above
Mu-type opioid receptor (Cavia porcellus, UniProt P97266), sequence (P97266 whole entry): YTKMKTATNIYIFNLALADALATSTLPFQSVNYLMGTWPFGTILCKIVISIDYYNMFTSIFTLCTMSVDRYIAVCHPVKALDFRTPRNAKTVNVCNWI

`C=CCN1C[C@H](C)N([C@H](c2ccc(C(=O)N(CC)CC)cc2)c2cccc(O)c2)C[C@H]1C` (stereo in doubt; (+)-1) came in with an IC50 in test [1] of 1.49 nM.
Take `C=CCN1C[C@H](C)N([C@H](c2ccc(C(=O)N(CC)CC)cc2)c2cccc(F)c2)C[C@H]1C` (stereo in doubt; (-)-23) [listing 1 of 2 here]: the figures for the IC50 in test [1] and in test [2] were 1380 nM and greater than 10000 nM, respectively.
`C=CCN1C[C@H](C)N([C@@H](c2ccccc2)c2ccc(C(=O)N(CC)CC)cc2)C[C@H]1C` (stereo in doubt; (-)-22) [listing 1 of 2 here]: in test [3], the Ratio was greater than 11.7.
`CC(NC(=O)[C@@H](N)Cc1ccc(O)cc1)C(=O)N[C@@H](Cc1ccccc1)C(=O)N[C@@H](CC(=O)O)C(=O)N[C@H](C(=O)N[C@H](C(=O)NCC(N)=O)C(C)C)C(C)C` (single isomer, unassigned) [DELTORPHIN C]: the IC50 in test [4] came to 15000 nM.
Consider `C=CCN1C[C@H](C)N([C@H](c2ccccc2)c2ccc(C(=O)N(CC)CC)cc2)C[C@H]1C` (stereo in doubt; (-)-26) [listing 1 of 2 here], for which the Ratio in test [3] is greater than 916.
As for `C=CCN1C[C@H](C)N([C@@H](c2ccccc2)c2ccc(C(=O)N(CC)CC)cc2)C[C@H]1C` (stereo in doubt; (-)-22) [listing 2 of 2 here], the IC50 in test [1] is 852 nM; in test [2], greater than 10000 nM.
Regarding `C=CCN1C[C@H](C)N([C@H](c2ccc(C(=O)N(CC)CC)cc2)c2cccc(F)c2)C[C@H]1C` (stereo in doubt; (-)-23) [listing 2 of 2 here], the Ratio in test [3] was greater than 7.3.
For `C=CCN1C[C@H](C)N([C@@H](c2ccccc2)c2ccc(C(=O)N(CC)CC)cc2)C[C@H]1C` (stereo in doubt; (+)-22) [listing 1 of 2 here], the figures for the IC50 in test [1], in test [2] and in test [4] were 0.94 nM, greater than 2500 nM and 8580 nM, respectively.
`C=CCN1C[C@H](C)N([C@@H](c2ccc(C(=O)N(CC)CC)cc2)c2cccc(OC)c2)C[C@H]1C` (stereo in doubt; (+)-25): in test [2], the IC50 turned out to be 5710 nM.
Consider `C=CCN1C[C@H](C)N([C@@H](c2ccccc2)c2ccc(C(=O)N(CC)CC)cc2)C[C@H]1C` (stereo in doubt; (+)-22) [listing 2 of 2 here], for which the Ratio in test [5] is 813; in test [3] it was greater than 2660.
For the compound `C=CCN1C[C@@H](C)N([C@H](c2ccc(C(=O)N(CC)CC)cc2)c2cccc(O)c2)C[C@@H]1C` (single isomer, unassigned), the IC50 in test [1] stood at 1.74 nM.
`C=CCN1C[C@H](C)N([C@@H](c2ccc(C(=O)N(CC)CC)cc2)c2cccc(O)c2)C[C@H]1C` came in with an IC50 in test [1] of 11.4 nM.
Take `C=CCN1C[C@H](C)N([C@H](c2ccccc2)c2ccc(C(=O)N(CC)CC)cc2)C[C@H]1C` (stereo in doubt; (-)-26) [listing 2 of 2 here]: the IC50 in test [1] amounted to 9.22 nM; in test [2], 8450 nM; in test [4], 1780 nM; in test [6] it was 126 nM.
In test [1], `C=CCN1C[C@H](C)N([C@H](c2ccc(C(=O)N(CC)CC)cc2)c2cccc(O)c2)C[C@H]1C` (stereo in doubt; (-)-1) came in with an IC50 of 58.3 nM.
With `C=CCN1C[C@H](C)N([C@@H](c2ccc(C(=O)N(CC)CC)cc2)c2cccc(F)c2)C[C@H]1C`, the figures for the IC50 in test [1] and in test [2] were 62.5 nM and greater than 10000 nM, respectively. In test [3], the Ratio is greater than 160.
On to `C=CCN1C[C@H](C)N([C@H](c2ccc(C(=O)N(CC)CC)cc2)c2cccc(I)c2)C[C@H]1C`, for which the IC50 is 3.91 nM in test [1], 1230 nM in test [2], greater than 3000 nM in test [4] and 44.2 nM in test [6]. For the same compound, the Ratio in test [3] worked out at 314.
`C=CCN1C[C@@H](C)N([C@H](c2ccc(C(=O)N(CC)CC)cc2)c2cccc(F)c2)C[C@@H]1C` (single isomer, unassigned): the IC50 was 4.75 nM in test [1] and greater than 10000 nM in test [2]. Also, the Ratio in test [3] is greater than 2110.
On to `C=CCN1C[C@H](C)N([C@@H](c2ccc(C(=O)N(CC)CC)cc2)c2cccc(OC)c2)C[C@H]1C` (stereo in doubt; (-)-25), for which the IC50 in test [2] amounted to 9140 nM; in test [4], 1520 nM.
Take `C=CCN1C[C@H](C)N([C@@H](c2ccc(C(=O)N(CC)CC)cc2)c2cccc(I)c2)C[C@H]1C`: the IC50 in test [1] was found to be 41.1 nM; in test [2] it was 3380 nM. Further, the Ratio in test [3] was 82.2.
With `C=CCN1C[C@H](C)N([C@H](c2ccccc2)c2ccc(C(=O)N(CC)CC)cc2)C[C@H]1C` (stereo in doubt; (+)-26) [listing 1 of 2 here], the Ratio in test [3] is greater than 167.
Regarding `C=CCN1C[C@H](C)N([C@H](c2ccccc2)c2ccc(C(=O)N(CC)CC)cc2)C[C@H]1C` (stereo in doubt; (+)-26) [listing 2 of 2 here], the figures for the IC50 in test [1] and in test [2] were 60 nM and greater than 10000 nM, respectively.
Regarding `C=CCN1C[C@H](C)N([C@H](c2ccc(C(=O)N(CC)CC)cc2)c2cccc(F)c2)C[C@H]1C` (stereo in doubt; (+)-23) [listing 1 of 2 here], the Ratio in test [5] worked out at 265; in test [3], 677.
As for `C=CCN1C[C@H](C)N([C@H](c2ccc(C(=O)N(CC)CC)cc2)c2cccc(F)c2)C[C@H]1C` (stereo in doubt; (+)-23) [listing 2 of 2 here], the IC50 is 2.92 nM in test [1]; 200 nM in test [7]; 1980 nM in test [2]; 2600 nM in test [4]; 9.77 nM and 10.3 nM in test [6].
